Reference: ChEMBL document CHEMBL1811833, “Phenylimino-10H-anthracen-9-ones as novel antimicrotubule agents-synthesis, antiproliferative activity and inhibition of tubulin polymerization” (Bioorg Med Chem, 2011)
Active and inactive are the calls of the source. The calls are words filed in the database; no cut-off is given here.

Legend:
P388 [1] = assay: Antiproliferative activity against mouse P388 cells after 48 hrs by XTT proliferation assay; assay type: functional, cell-based; conditions: P388, 48 h
Procedure, shortened: (§1)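 Cells were exposed to test compound for 48 h and growth was read by XTT proliferation assay. Experiments were run in at least two replicates (n = 2). IC50 was calculated from dose–response curves by nonlinear regression.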

[2] = Cell cycle arrest in human KB/HeLa cells assessed as accumulation of cells at G2/M phase after 24 hrs by flow cytometry; assay type: functional, cell-based
Procedure, shortened: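 Sub-confluent KB/HeLa cells were exposed to a range of compound concentrations for 24 h. The cells were then permeabilized and stained with propidium iodide, and DNA content was measured by flow cytometry. The percentage of cells in G2/M was plotted against concentration, and EC50 is the concentration giving 50% of cells arrested in G2/M. At least two replicates were run, with nonlinear regression fitting.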

[3] = Cytotoxicity against human KB/HeLa cells after 48 hrs by XTT assay; assay type: functional, cell-based; procedure, shortened: as §1
NCI-H460 = assay: Cytotoxicity against human NCI-H460 cells after 48 hrs by XTT assay; assay type: functional, cell-based; conditions: NCI-H460, 48 h; procedure, shortened: as §1
Tubulin (Sus scrofa) = Tubulin (Sus scrofa) (UniProt P02554+P02550); assay: Displacement of [3H]paclitaxel from biotinylated pig brain tubulin after 2 hrs by competitive scintillation proximity assay
P388 [4] = assay: Antiproliferative activity against ADR-resistant mouse P388 cells after 48 hrs by XTT assay; assay type: functional, cell-based; conditions: P388, 48 h; procedure, shortened: as §1
L1210 [5] = assay: Antiproliferative activity against mouse VCR-resistant L1210 cells after 48 hrs by XTT assay; assay type: functional, cell-based; conditions: L1210, 48 h; procedure, shortened: as §1
[6] = Cytotoxicity against non induced human RKOp27 cells after 48 hrs by XTT assay; assay type: functional, cell-based; conditions: RKOp27, 48 h; procedure, shortened: as §1
[7] = Cytotoxicity against ponasterone A-induced human RKOp27 cells with ectopic inducible expression of CDK inhibitor-kip1 after 48 hrs by XTT assay; assay type: functional, cell-based; conditions: RKOp27, 48 h; procedure, shortened: as §1
SK-OV-3 = assay: Cytotoxicity against human SKOV3 cells after 48 hrs by XTT assay; assay type: functional, cell-based; conditions: SK-OV-3, 48 h; procedure, shortened: as §1
[8] = Antiproliferative activity against rat LT12 cells after 48 hrs by XTT assay; assay type: functional, cell-based; conditions: LT12, 48 h
SF-268 = assay: Cytotoxicity against human SF268 cells after 48 hrs by XTT assay; assay type: functional, cell-based; conditions: SF-268, 48 h; procedure, shortened: as §1
Tubulin [9] = biological target: T1, Tubulin (Sus scrofa, UniProt P02554+P02550); assay: Inhibition of pig brain tubulin polymerization after 30 mins by turbidimetry analysis
[10] = Antiproliferative activity against rat multiple drug-resistant LT12 cells after 48 hrs by XTT assay; assay type: functional, cell-based; conditions: LT12, 48 h; procedure, shortened: as §1
K562 = assay: Antiproliferative activity against human K562 cells after 48 hrs by hemocytometer; assay type: functional, cell-based; conditions: K562, 48 h
Procedure, shortened: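 K562 human erythroid leukemia cells were treated with drug for 48 h, and the cells were then counted directly with a hemocytometer. IC50 is the concentration giving 50% inhibition of cell growth. Values are means of at least three independent determinations.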

Tubulin [11] = biological target: T1, Tubulin; assay: Displacement of [3H]colchicine from biotinylated pig brain tubulin after 2 hrs by competitive scintillation proximity assay
L1210 [12] = assay: Antiproliferative activity against mouse L1210 cells after 48 hrs by XTT assay; assay type: functional, cell-based; conditions: L1210, 48 h; procedure, shortened: as §1

SMILES: COc1ccc(N=C2c3cccc(Cl)c3C(=O)c3c(Cl)cccc32)cc1O
- IC50 (P388 [1]): 0.23 µM
- EC50 [2]: 0.121 µM
- IC50 [3]: 0.15 µM
- IC50 (NCI-H460): 0.18 µM
- Activity (Tubulin (Sus scrofa)): inactive
- IC50 (P388 [4]): 0.3 µM
- IC50 (L1210 [5]): 0.19 µM
- IC50 [6]: 0.16 µM
- IC50 [7]: > 9 µM
- IC50 (SK-OV-3): 0.1 µM
- IC50 [8]: 0.31 µM
- IC50 (SF-268): 0.15 µM
- IC50 (Tubulin [9]): 1.11 µM
- IC50 [10]: 0.16 µM
- IC50 (K562): 0.11 µM
- IC50 (Tubulin [11]): 2.6 µM
- IC50 (L1210 [12]): 0.19 µM

SMILES: COc1ccc(N=C2c3ccccc3C(=O)c3ccccc32)c(OC)c1
- IC50 (Tubulin [9]): 1.6 µM
- IC50 (K562): 3.4 µM

SMILES: COC(=O)Nc1nc2cc(C(=O)c3cccs3)ccc2[nH]1 [NOCODAZOLE]
- EC50 [2]: 0.091 µM
- IC50 [3]: 0.14 µM
- IC50 [6]: 0.11 µM
- IC50 [7]: > 10 µM
- IC50 [8]: 0.04 µM
- IC50 [10]: 0.07 µM

SMILES: COc1ccc(OC)c(NN=C2c3ccccc3C(=O)c3ccccc32)c1
- IC50 (Tubulin [9]): > 10 µM
- IC50 (K562): > 80 µM

SMILES: COc1cc(N=C2c3ccccc3C(=O)c3ccccc32)cc(OC)c1OC
- IC50 (Tubulin [9]): > 10 µM
- IC50 (K562): > 30 µM

SMILES: COc1ccc(N=C2c3cccc(Cl)c3C(=O)c3c(Cl)cccc32)cc1
- IC50 (K562): 0.52 µM

SMILES: O=C1c2ccccc2C(=NNc2ccccc2)c2ccccc21
- IC50 (Tubulin [9]): > 10 µM

SMILES: O=C1c2ccccc2C(=Nc2ccccc2)c2ccccc21
- IC50 (Tubulin [9]): 1.45 µM
- IC50 (K562): 6.8 µM

SMILES: COc1ccc(N=C2c3ccccc3C(=O)c3ccccc32)cc1O
- IC50 (P388 [1]): 0.23 µM
- EC50 [2]: 0.359 µM
- IC50 [3]: 0.22 µM
- IC50 (NCI-H460): 0.21 µM
- Activity (Tubulin (Sus scrofa)): inactive
- IC50 (P388 [4]): 0.23 µM
- IC50 (L1210 [5]): 0.22 µM
- IC50 [6]: 0.17 µM
- IC50 [7]: > 9 µM
- IC50 (SK-OV-3): 0.16 µM
- IC50 [8]: 0.18 µM
- IC50 (SF-268): 0.34 µM
- IC50 (Tubulin [9]): 0.44 µM
- IC50 [10]: 0.14 µM
- IC50 (K562): 0.13 µM
- IC50 (Tubulin [11]): 1.1 µM
- IC50 (L1210 [12]): 0.29 µM

SMILES: CC[C@]1(O)C[C@@H]2CN(CCc3c([nH]c4ccccc34)[C@@](C(=O)OC)(c3cc4c(cc3OC)N(C)[C@H]3[C@@](O)(C(N)=O)[C@H](O)[C@]5(CC)C=CCN6CC[C@]43[C@@H]65)C2)C1 [VINDESINE]
- IC50 (L1210 [5]): > 5 µM
- IC50 [8]: 0.001 µM
- IC50 [10]: 0.26 µM

SMILES: COc1cc(N=C2c3ccccc3C(=O)c3ccccc32)cc(OC)c1
- IC50 (Tubulin [9]): 1.6 µM
- IC50 (K562): 0.73 µM

SMILES: CC(=O)O[C@H]1C(=O)[C@@]2(C)[C@H]([C@H](OC(=O)c3ccccc3)[C@]3(O)C[C@H](OC(=O)[C@H](O)[C@@H](NC(=O)c4ccccc4)c4ccccc4)C(C)=C1C3(C)C)[C@]1(OC(C)=O)CO[C@@H]1C[C@@H]2O [PACLITAXEL]
- EC50 [2]: 0.049 µM
- IC50 [3]: 0.01 µM
- IC50 (P388 [4]): > 5 µM
- IC50 (L1210 [5]): > 5 µM
- IC50 [6]: 0.01 µM
- IC50 [7]: > 3 µM
- IC50 [10]: 0.4 µM

SMILES: COc1cccc(NN=C2c3ccccc3C(=O)c3ccccc32)c1
- IC50 (Tubulin [9]): > 10 µM
- IC50 (K562): 9 µM

SMILES: COc1cc(NN=C2c3ccccc3C(=O)c3ccccc32)cc(OC)c1OC
- IC50 (Tubulin [9]): > 10 µM
- IC50 (K562): 2.74 µM

SMILES: COc1ccc(NN=C2c3ccccc3C(=O)c3ccccc32)cc1
- IC50 (Tubulin [9]): > 10 µM
- IC50 (K562): 8.41 µM

SMILES: CC[C@]1(O)C[C@H]2CN(CCc3c([nH]c4ccccc34)[C@@](C(=O)OC)(c3cc4c(cc3OC)N(C=O)[C@H]3[C@@](O)(C(=O)OC)[C@H](OC(C)=O)[C@]5(CC)C=CCN6CC[C@]43[C@@H]65)C2)C1 [VINCRISTINE]
- EC50 [2]: 0.0024 µM

SMILES: COc1cc2c(c(OC)c1OC)-c1ccc(OC)c(=O)cc1[C@@H](NC(C)=O)CC2 [COLCHICINE]
- EC50 [2]: 0.014 µM
- IC50 [3]: 0.03 µM
- IC50 [6]: 0.02 µM
- IC50 [7]: > 10 µM

SMILES: COc1ccc(N=C2c3ccccc3C(=O)c3ccccc32)cc1OC
- IC50 (Tubulin [9]): 3.6 µM
- IC50 (K562): 9.3 µM

SMILES: COc1ccc(N=C2c3ccccc3C(=O)c3ccccc32)cc1
- IC50 (Tubulin [9]): 1.9 µM
- IC50 (K562): 0.68 µM

SMILES: O=C1c2ccccc2C(=Nc2ccc3c(c2)OCO3)c2ccccc21
- IC50 (K562): 2.67 µM

SMILES: COc1ccc(OC)c(N=C2c3ccccc3C(=O)c3ccccc32)c1
- IC50 (K562): 0.87 µM
